Measurements taken from ChEMBL document CHEMBL1667754, “Synthesis and biological activity of pyrazolothienotetrahydroisoquinoline and [1,2,4]triazolo[3,4-a]thienotetrahydroisoquinoline derivatives” (2011).

How the values were obtained:
Fusarium oxysporum = assay: Antifungal activity against Fusarium oxysporum at 2% by disc diffusion assay
Aspergillus flavus = assay: Antifungal activity against Aspergillus flavus at 2% by disc diffusion assay
Micrococcus luteus = assay: Antibacterial activity against Micrococcus luteus at 50 uL/well by well diffusion assay; assay type: functional
Procedure, shortened: (§1)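 Bauer-type diffusion assay. Test compounds were at 2% in DMSO. The read-out was the diameter (mm) of the inhibition zone, with chloramphenicol as the reference agent.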

Escherichia coli = assay: Antibacterial activity against Escherichia coli at 50 uL/well by well diffusion assay; assay type: functional
Procedure, shortened: as §1

Serratia marcescens = assay: Antibacterial activity against Serratia marcescens at 200 ug/disc by disc diffusion assay
Trichophyton rubrum = assay: Antifungal activity against Trichophyton rubrum at 50 uL/well by well diffusion assay; assay type: functional
Procedure, shortened: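 Agar discs (10 mm) carrying spores and hyphae were shaken in sterile distilled water. 1 mL of the spore suspension was plated and mixed with 15 mL molten SDA, then left to set. Compounds were at 2% in DMSO, applied per Bauer's diffusion method. The read-out was the inhibition zone (mm).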

Geotrichum candidum = assay: Antifungal activity against Geotrichum candidum at 2% by disc diffusion assay
Pseudomonas aeruginosa = assay: Antibacterial activity against Pseudomonas aeruginosa at 200 ug/disc by disc diffusion assay
Aspergillus niger = assay: Antifungal activity against Aspergillus niger at 2% by disc diffusion assay
Candida albicans = assay: Antifungal activity against Candida albicans at 200 ug/disc by disc diffusion assay
[1] = tested on: Scopulariopsis brevicaulis; assay: Antifungal activity against Scopulariopsis brevicaulis at 2% by disc diffusion assay
Staphylococcus aureus = assay: Antibacterial activity against Staphylococcus aureus at 200 ug/disc by disc diffusion assay
Bacillus cereus = assay: Antibacterial activity against Bacillus cereus at 200 ug/disc by disc diffusion assay

N#Cc1c2c(c(NN)[nH]c1=S)CCCC2
diameter of the inhibition zone (DIZ) (Fusarium oxysporum): 13 mm
diameter of the inhibition zone (DIZ) (Aspergillus flavus): 10 mm
diameter of the inhibition zone (DIZ) (Micrococcus luteus): 14 mm
diameter of the inhibition zone (DIZ) (Escherichia coli): 14 mm
diameter of the inhibition zone (DIZ) (Serratia marcescens): 0 mm
diameter of the inhibition zone (DIZ) (Trichophyton rubrum): 17 mm
diameter of the inhibition zone (DIZ) (Geotrichum candidum): 0 mm
diameter of the inhibition zone (DIZ) (Pseudomonas aeruginosa): 0 mm
diameter of the inhibition zone (DIZ) (Aspergillus niger): 12 mm
diameter of the inhibition zone (DIZ) (Candida albicans): 12 mm
diameter of the inhibition zone (DIZ) [1]: 0 mm
diameter of the inhibition zone (DIZ) (Staphylococcus aureus): 11 mm
diameter of the inhibition zone (DIZ) (Bacillus cereus): 20 mm

N#Cc1c2c(c3[nH]ncn3c1=S)CCCC2
diameter of the inhibition zone (DIZ) (Fusarium oxysporum): 0 mm
diameter of the inhibition zone (DIZ) (Aspergillus flavus): 0 mm
diameter of the inhibition zone (DIZ) (Micrococcus luteus): 12 mm
diameter of the inhibition zone (DIZ) (Escherichia coli): 10 mm
diameter of the inhibition zone (DIZ) (Serratia marcescens): 10 mm
diameter of the inhibition zone (DIZ) (Trichophyton rubrum): 0 mm
diameter of the inhibition zone (DIZ) (Geotrichum candidum): 0 mm
diameter of the inhibition zone (DIZ) (Pseudomonas aeruginosa): 0 mm
diameter of the inhibition zone (DIZ) (Aspergillus niger): 0 mm
diameter of the inhibition zone (DIZ) (Candida albicans): 10 mm
diameter of the inhibition zone (DIZ) [1]: 0 mm
diameter of the inhibition zone (DIZ) (Staphylococcus aureus): 8 mm
diameter of the inhibition zone (DIZ) (Bacillus cereus): 15 mm

Cc1cc(C)n(-c2[nH]c(=S)c(C#N)c3c2CCCC3)n1
diameter of the inhibition zone (DIZ) (Fusarium oxysporum): 0 mm
diameter of the inhibition zone (DIZ) (Aspergillus flavus): 0 mm
diameter of the inhibition zone (DIZ) (Micrococcus luteus): 0 mm
diameter of the inhibition zone (DIZ) (Escherichia coli): 0 mm
diameter of the inhibition zone (DIZ) (Serratia marcescens): 0 mm
diameter of the inhibition zone (DIZ) (Trichophyton rubrum): 0 mm
diameter of the inhibition zone (DIZ) (Geotrichum candidum): 0 mm
diameter of the inhibition zone (DIZ) (Pseudomonas aeruginosa): 0 mm
diameter of the inhibition zone (DIZ) (Aspergillus niger): 0 mm
diameter of the inhibition zone (DIZ) (Candida albicans): 0 mm
diameter of the inhibition zone (DIZ) [1]: 0 mm
diameter of the inhibition zone (DIZ) (Staphylococcus aureus): 8 mm
diameter of the inhibition zone (DIZ) (Bacillus cereus): 16 mm

N#Cc1c2c(c(-n3[nH]c(=O)cc3N)[nH]c1=S)CCCC2
diameter of the inhibition zone (DIZ) (Fusarium oxysporum): 0 mm
diameter of the inhibition zone (DIZ) (Aspergillus flavus): 0 mm
diameter of the inhibition zone (DIZ) (Micrococcus luteus): 10 mm
diameter of the inhibition zone (DIZ) (Escherichia coli): 0 mm
diameter of the inhibition zone (DIZ) (Serratia marcescens): 0 mm
diameter of the inhibition zone (DIZ) (Trichophyton rubrum): 0 mm
diameter of the inhibition zone (DIZ) (Geotrichum candidum): 8 mm
diameter of the inhibition zone (DIZ) (Pseudomonas aeruginosa): 0 mm
diameter of the inhibition zone (DIZ) (Aspergillus niger): 0 mm
diameter of the inhibition zone (DIZ) (Candida albicans): 0 mm
diameter of the inhibition zone (DIZ) [1]: 0 mm
diameter of the inhibition zone (DIZ) (Staphylococcus aureus): 0 mm
diameter of the inhibition zone (DIZ) (Bacillus cereus): 9 mm

N#Cc1c2c(c(N3N=C(c4ccccc4)CC3=O)[nH]c1=S)CCCC2
diameter of the inhibition zone (DIZ) (Fusarium oxysporum): 0 mm
diameter of the inhibition zone (DIZ) (Aspergillus flavus): 0 mm
diameter of the inhibition zone (DIZ) (Micrococcus luteus): 0 mm
diameter of the inhibition zone (DIZ) (Escherichia coli): 13 mm
diameter of the inhibition zone (DIZ) (Serratia marcescens): 0 mm
diameter of the inhibition zone (DIZ) (Trichophyton rubrum): 14 mm
diameter of the inhibition zone (DIZ) (Geotrichum candidum): 0 mm
diameter of the inhibition zone (DIZ) (Pseudomonas aeruginosa): 0 mm
diameter of the inhibition zone (DIZ) (Aspergillus niger): 0 mm
diameter of the inhibition zone (DIZ) (Candida albicans): 0 mm
diameter of the inhibition zone (DIZ) [1]: 0 mm
diameter of the inhibition zone (DIZ) (Staphylococcus aureus): 0 mm
diameter of the inhibition zone (DIZ) (Bacillus cereus): 0 mm

N#CCSc1c(C#N)c2c(c3nncn13)CCCC2
diameter of the inhibition zone (DIZ) (Fusarium oxysporum): 0 mm
diameter of the inhibition zone (DIZ) (Aspergillus flavus): 0 mm
diameter of the inhibition zone (DIZ) (Micrococcus luteus): 11 mm
diameter of the inhibition zone (DIZ) (Escherichia coli): 8 mm
diameter of the inhibition zone (DIZ) (Serratia marcescens): 12 mm
diameter of the inhibition zone (DIZ) (Trichophyton rubrum): 0 mm
diameter of the inhibition zone (DIZ) (Geotrichum candidum): 0 mm
diameter of the inhibition zone (DIZ) (Pseudomonas aeruginosa): 0 mm
diameter of the inhibition zone (DIZ) (Aspergillus niger): 0 mm
diameter of the inhibition zone (DIZ) (Candida albicans): 0 mm
diameter of the inhibition zone (DIZ) [1]: 0 mm
diameter of the inhibition zone (DIZ) (Staphylococcus aureus): 10 mm
diameter of the inhibition zone (DIZ) (Bacillus cereus): 12 mm

N#Cc1sc2c(c1N)c1c(c3nncn32)CCCC1
diameter of the inhibition zone (DIZ) (Fusarium oxysporum): 0 mm
diameter of the inhibition zone (DIZ) (Aspergillus flavus): 0 mm
diameter of the inhibition zone (DIZ) (Micrococcus luteus): 0 mm
diameter of the inhibition zone (DIZ) (Escherichia coli): 0 mm
diameter of the inhibition zone (DIZ) (Serratia marcescens): 11 mm
diameter of the inhibition zone (DIZ) (Trichophyton rubrum): 0 mm
diameter of the inhibition zone (DIZ) (Geotrichum candidum): 0 mm
diameter of the inhibition zone (DIZ) (Pseudomonas aeruginosa): 0 mm
diameter of the inhibition zone (DIZ) (Aspergillus niger): 0 mm
diameter of the inhibition zone (DIZ) (Candida albicans): 0 mm
diameter of the inhibition zone (DIZ) [1]: 0 mm
diameter of the inhibition zone (DIZ) (Staphylococcus aureus): 9 mm
diameter of the inhibition zone (DIZ) (Bacillus cereus): 11 mm

CCOC(=O)CSc1c(C#N)c2c(c3nncn13)CCCC2
diameter of the inhibition zone (DIZ) (Fusarium oxysporum): 0 mm
diameter of the inhibition zone (DIZ) (Aspergillus flavus): 0 mm
diameter of the inhibition zone (DIZ) (Micrococcus luteus): 10 mm
diameter of the inhibition zone (DIZ) (Escherichia coli): 0 mm
diameter of the inhibition zone (DIZ) (Serratia marcescens): 0 mm
diameter of the inhibition zone (DIZ) (Trichophyton rubrum): 0 mm
diameter of the inhibition zone (DIZ) (Geotrichum candidum): 0 mm
diameter of the inhibition zone (DIZ) (Pseudomonas aeruginosa): 0 mm
diameter of the inhibition zone (DIZ) (Aspergillus niger): 0 mm
diameter of the inhibition zone (DIZ) (Candida albicans): 0 mm
diameter of the inhibition zone (DIZ) [1]: 0 mm
diameter of the inhibition zone (DIZ) (Staphylococcus aureus): 0 mm
diameter of the inhibition zone (DIZ) (Bacillus cereus): 11 mm

CCOC(=O)c1sc2c(c1N)c1c(c3nncn32)CCCC1
diameter of the inhibition zone (DIZ) (Fusarium oxysporum): 0 mm
diameter of the inhibition zone (DIZ) (Aspergillus flavus): 8 mm
diameter of the inhibition zone (DIZ) (Micrococcus luteus): 0 mm
diameter of the inhibition zone (DIZ) (Escherichia coli): 11 mm
diameter of the inhibition zone (DIZ) (Serratia marcescens): 10 mm
diameter of the inhibition zone (DIZ) (Trichophyton rubrum): 0 mm
diameter of the inhibition zone (DIZ) (Geotrichum candidum): 0 mm
diameter of the inhibition zone (DIZ) (Pseudomonas aeruginosa): 0 mm
diameter of the inhibition zone (DIZ) (Aspergillus niger): 0 mm
diameter of the inhibition zone (DIZ) (Candida albicans): 10 mm
diameter of the inhibition zone (DIZ) [1]: 0 mm
diameter of the inhibition zone (DIZ) (Staphylococcus aureus): 10 mm
diameter of the inhibition zone (DIZ) (Bacillus cereus): 8 mm

N#Cc1c2c(c3nncn3c1SCC(N)=O)CCCC2
diameter of the inhibition zone (DIZ) (Fusarium oxysporum): 0 mm
diameter of the inhibition zone (DIZ) (Aspergillus flavus): 0 mm
diameter of the inhibition zone (DIZ) (Micrococcus luteus): 0 mm
diameter of the inhibition zone (DIZ) (Escherichia coli): 12 mm
diameter of the inhibition zone (DIZ) (Serratia marcescens): 0 mm
diameter of the inhibition zone (DIZ) (Trichophyton rubrum): 0 mm
diameter of the inhibition zone (DIZ) (Geotrichum candidum): 0 mm
diameter of the inhibition zone (DIZ) (Pseudomonas aeruginosa): 0 mm
diameter of the inhibition zone (DIZ) (Aspergillus niger): 0 mm
diameter of the inhibition zone (DIZ) (Candida albicans): 0 mm
diameter of the inhibition zone (DIZ) [1]: 0 mm
diameter of the inhibition zone (DIZ) (Staphylococcus aureus): 8 mm
diameter of the inhibition zone (DIZ) (Bacillus cereus): 13 mm

N#Cc1c(SCC(=O)c2ccccc2)nc(NN)c2c1CCCC2
diameter of the inhibition zone (DIZ) (Fusarium oxysporum): 0 mm
diameter of the inhibition zone (DIZ) (Aspergillus flavus): 0 mm
diameter of the inhibition zone (DIZ) (Micrococcus luteus): 0 mm
diameter of the inhibition zone (DIZ) (Escherichia coli): 0 mm
diameter of the inhibition zone (DIZ) (Serratia marcescens): 0 mm
diameter of the inhibition zone (DIZ) (Trichophyton rubrum): 12 mm
diameter of the inhibition zone (DIZ) (Geotrichum candidum): 12 mm
diameter of the inhibition zone (DIZ) (Pseudomonas aeruginosa): 0 mm
diameter of the inhibition zone (DIZ) (Aspergillus niger): 0 mm
diameter of the inhibition zone (DIZ) (Candida albicans): 0 mm
diameter of the inhibition zone (DIZ) [1]: 0 mm
diameter of the inhibition zone (DIZ) (Staphylococcus aureus): 10 mm
diameter of the inhibition zone (DIZ) (Bacillus cereus): 0 mm

Cc1cc(C)n(-c2nc(SCC(=O)c3ccccc3)c(C#N)c3c2CCCC3)n1
diameter of the inhibition zone (DIZ) (Fusarium oxysporum): 0 mm
diameter of the inhibition zone (DIZ) (Aspergillus flavus): 0 mm
diameter of the inhibition zone (DIZ) (Micrococcus luteus): 0 mm
diameter of the inhibition zone (DIZ) (Escherichia coli): 0 mm
diameter of the inhibition zone (DIZ) (Serratia marcescens): 0 mm
diameter of the inhibition zone (DIZ) (Trichophyton rubrum): 0 mm
diameter of the inhibition zone (DIZ) (Geotrichum candidum): 0 mm
diameter of the inhibition zone (DIZ) (Pseudomonas aeruginosa): 0 mm
diameter of the inhibition zone (DIZ) (Aspergillus niger): 0 mm
diameter of the inhibition zone (DIZ) (Candida albicans): 0 mm
diameter of the inhibition zone (DIZ) [1]: 0 mm
diameter of the inhibition zone (DIZ) (Staphylococcus aureus): 10 mm
diameter of the inhibition zone (DIZ) (Bacillus cereus): 0 mm
